Assay type in all cases: functional
The species named for assay [1] is Rattus norvegicus. Kind of assay: Antiinflammatory activity was determined by inhibition of adjuvant-induced arthritis in rats with respect to naproxen.
The species entered for another assay is Mus musculus. Kind of assay: Analgesic activity in mice by phenyl quinone-induced writhing assay with respect to aspirin. The procedure, abridged:
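Phenylquinone-induced writhing in mice; potency expressed as ED50 with 95% confidence limits, relative to aspirin as reference; number of mice recorded per test.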
On the technique in general: Writhing tests count abdominal constrictions after an irritant is injected.

Assay [2] concerns Rattus norvegicus. Kind of assay: Antiinflammatory activity was determined by inhibition of carrageenan-induced edema in rat paw with respect to phenylbutazone. The procedure, abridged: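 Carrageenan-induced rat paw edema; potency expressed as ED30 relative to phenylbutazone as reference; number of rats recorded.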
In general terms: In the carrageenan paw model, swelling and tenderness develop within hours.

The species entered for assay [3] is Rattus norvegicus. The experiment in a line: Gastrointestinal erosive activity was determined by 7-day chronic assay in rats. Particulars: 168 h, read-out: MED. In short, it runs like this:
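Chronic 7-day gastrointestinal erosion assay in rats; read-out is the minimum dose producing erosion (MED).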

For assay [4], the species on record is Rattus norvegicus. Kind of assay: Antiinflammatory activity was determined by inhibition of cotton pellet granuloma in rats with respcet to Indomethacin.
The nature of assay [5]: Ratio of MED GI erosion to ED30 for carrageenan rat paw was determined. The procedure, abridged: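 Therapeutic ratio calculated as the minimum erosive dose from the 7-day rat gastrointestinal erosion assay divided by the ED30 from the carrageenan rat paw edema assay.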
For assay [6], the species on record is Rattus norvegicus. Kind of assay: Antiinflammatory activity was determined to inhibit adjuvant-induced arthritis in rats with respect to naproxen.
Assay [7] is filed under the species Rattus norvegicus. The experiment in a line: Antiinflammatory activity was determined to inhibit cotton pellet granuloma in rats with respcet to Indomethacin.
For assay [8], the species on record is Rattus norvegicus. Kind of assay: Antiinflammatory activity was determined by inhibition of cotton pellet granuloma in rats with respect to Indomethacin.

26 molecules from ChEMBL document CHEMBL1123902, “Synthesis and antiinflammatory and analgesic activity of 5-aroyl-1,2-dihydro-3H-pyrrolo[1,2-a]pyrrole-1-carboxylic acids. The 6-substituted compounds” (1987) can be followed below.

`O=C(c1ccc(Cl)cc1)c1c(Cl)cc2n1CCC2C(=O)O` (stereo not given): the relative potency was 40 in the assay filed under Rattus norvegicus [1], 167 in the assay filed under Mus musculus, 88 in the assay with Rattus norvegicus [2] and 3 in the assay listed under Rattus norvegicus [4]. In the assay listed under Rattus norvegicus [3], the minimal effective dose is roughly 0.2 mg/kg. For the same molecule, in assay [5], the Therapeutic index was 1.
Turning to `O=C(c1ccccc1)c1c(Cl)cc2n1CCC2C(=O)O` (stereo not given), the relative potency is less than 8 in the assay listed under Rattus norvegicus [1], 246 in the assay filed under Mus musculus, 10 with Rattus norvegicus [2] and 0.6 in the assay listed under Rattus norvegicus [4]. Also, in the assay filed under Rattus norvegicus [3], the minimal effective dose is roughly 1.7 mg/kg. For the same molecule, in assay [5], the Therapeutic index came out at 1.
Consider `COc1ccc(C(=O)c2c(Cl)cc3n2CCC3C(=O)O)cc1` (stereo not given), for which the relative potency in the assay listed under Rattus norvegicus [1] amounted to 4; in the assay filed under Mus musculus, 201; in the assay with Rattus norvegicus [2], 55; in the assay listed under Rattus norvegicus [4], 0.7. The minimal effective dose in the assay filed under Rattus norvegicus [3] was roughly 1.3 mg/kg. Besides, the Therapeutic index in assay [5] is 5.
Regarding `O=C(c1ccc(F)cc1)c1c(Cl)cc2n1CCC2C(=O)O` (stereo not given), the relative potency worked out at 13 in the assay filed under Rattus norvegicus [1], 151 in the assay filed under Mus musculus, 139 in the assay on Rattus norvegicus [2] and 1 in the assay listed under Rattus norvegicus [4]. Further, in the assay filed under Rattus norvegicus [3], the minimal effective dose was roughly 0.3 mg/kg. In addition, the Therapeutic index in [5] came out at 3.
As for `CS(=O)(=O)c1ccc(C(=O)c2c(Cl)cc3n2CCC3C(=O)O)cc1` (stereo not given), the relative potency in the assay filed under Mus musculus is no more than 0.8; with Rattus norvegicus [2] it was less than 1.
The matching figures for `O=C(c1ccccc1)c1c(Br)cc2n1CCC2C(=O)O` (stereo not given): 314 and 7.4.
In the same order, the values of `COCCCc1cc2n(c1C(=O)c1ccc(F)cc1)CCC2C(=O)O` (stereo not given) are roughly 1 and less than 3.
For `COc1ccc2cc([C@H](C)C(=O)O)ccc2c1` [NAPROXEN], the relative potency in the assay filed under Mus musculus was 7; in the assay on Rattus norvegicus [2], 11; in the assay filed under Rattus norvegicus [6], 1; in the assay filed under Rattus norvegicus [7], 0.2. In the assay filed under Rattus norvegicus [3], the minimal effective dose came out at 30 mg/kg. Besides, the Therapeutic index in assay [5] is 22.
The molecule `COCCc1cc2n(c1C(=O)c1ccccc1)CCC2C(=O)O` (stereo not given) had a relative potency in the assay listed under Mus musculus of 7.6. The same molecule came in with an ED30 in the assay on Rattus norvegicus [2] of no more than 0.3 mg/kg.
`Cc1cc(CC(=O)O)n(C)c1C(=O)c1ccc(Cl)cc1` [ZOMEPIRAC]: the figures for the relative potency in the assay filed under Mus musculus and in the assay on Rattus norvegicus [2] were 36 and 26, respectively. Moreover, the Therapeutic index in assay [5] was 17.
Consider `COc1ccc(C(=O)c2c(C)cc3n2CCC3C(=O)O)cc1` (stereo not given), for which the values for the relative potency in the assay filed under Mus musculus and in the assay on Rattus norvegicus [2] were 130 and 73, respectively.
In the same order, the values of `CSc1ccc(C(=O)c2c(Cl)cc3n2CCC3C(=O)O)cc1` (stereo not given) are 100 and 68.
Consider `COCCc1cc2n(c1C(=O)c1ccc(F)cc1)CCC2C(=O)O` (stereo not given), for which, in the assay filed under Mus musculus, the relative potency is 1.1. In the assay on Rattus norvegicus [2], the ED30 was no more than 0.3 mg/kg.
Regarding `Cc1cc2n(c1C(=O)c1ccccc1)CCC2C(=O)O` (stereo not given), the relative potency in the assay filed under Rattus norvegicus [1] was 1; in the assay filed under Mus musculus it was 250; in the assay on Rattus norvegicus [2] it was 43; in the assay listed under Rattus norvegicus [8] it was 1. The minimal effective dose in the assay listed under Rattus norvegicus [3] turned out to be 1.7 mg/kg. Besides, the Therapeutic index in assay [5] was 5.
Turning to `CCc1cc2n(c1C(=O)c1ccc(F)cc1)CCC2C(=O)O` (stereo not given), the relative potency in the assay listed under Mus musculus was determined as 121; with Rattus norvegicus [2] it was 46.
For `Cc1cc2n(c1C(=O)c1ccc(F)cc1)CCC2C(=O)O` (stereo not given), the relative potency in the assay filed under Rattus norvegicus [1] came out at 3; in the assay filed under Mus musculus, 302; in the assay on Rattus norvegicus [2], 103; in the assay filed under Rattus norvegicus [4] it was 1. The minimal effective dose in the assay filed under Rattus norvegicus [3] was determined as 1.2 mg/kg. In addition, in assay [5], the Therapeutic index was 12.
On to `COCCCc1cc2n(c1C(=O)c1ccc(Cl)cc1)CCC2C(=O)O` (stereo not given), for which the relative potency in the assay listed under Mus musculus is no less than 1.5; in the assay on Rattus norvegicus [2], 1.2.
As for `Cc1ccc(C(=O)c2c(C)cc3n2CCC3C(=O)O)cc1` (stereo not given), the relative potency came to 3 in the assay filed under Rattus norvegicus [1], 250 in the assay listed under Mus musculus, 43 with Rattus norvegicus [2] and 0.7 in the assay filed under Rattus norvegicus [4]. The minimal effective dose in the assay filed under Rattus norvegicus [3] turned out to be 2.5 mg/kg. Also, in [5], the Therapeutic index turned out to be 7.
In the case of `O=C(c1ccc(F)cc1)c1c(Br)cc2n1CCC2C(=O)O` (stereo not given), the relative potency in the assay listed under Mus musculus worked out at 120; in the assay with Rattus norvegicus [2] it was 96.
Consider `Cc1ccc(C(=O)c2c(Cl)cc3n2CCC3C(=O)O)cc1` (stereo not given), for which the relative potency worked out at 11 in the assay filed under Rattus norvegicus [1], 158 in the assay filed under Mus musculus, 32 with Rattus norvegicus [2] and 0.2 in the assay filed under Rattus norvegicus [4]. The minimal effective dose in the assay listed under Rattus norvegicus [3] was determined as 5 mg/kg. Further, the Therapeutic index in [5] is 11.
On to `Cc1cc2n(c1C(=O)c1ccc(Cl)cc1)CCC2C(=O)O` (stereo not given), for which the relative potency in the assay filed under Rattus norvegicus [1] is 3.5; in the assay listed under Mus musculus, 167; with Rattus norvegicus [2] it was 122; in the assay listed under Rattus norvegicus [4] it was 2. Moreover, the minimal effective dose in the assay listed under Rattus norvegicus [3] worked out at 0.6 mg/kg. Moreover, in [5], the Therapeutic index was 5.
In the case of `CCc1cc2n(c1C(=O)c1ccccc1)CCC2C(=O)O` (stereo not given), the relative potency in the assay listed under Mus musculus is 108; in the assay on Rattus norvegicus [2] it was 26.
Turning to `COCCCc1cc2n(c1C(=O)c1ccccc1)CCC2C(=O)O` (stereo not given), the relative potency in the assay filed under Mus musculus is no more than 3; in the assay with Rattus norvegicus [2] it was less than 10.
In the same order, the values of `C1CCC(NC2CCCCC2)CC1.Cc1cc2n(c1C(=O)c1ccccc1)CCC2(C)C(=O)O` (stereo not given) are 40 and less than 7.
Take `COc1ccc2c(c1)c(CC(=O)O)c(C)n2C(=O)c1ccc(Cl)cc1` [INDOMETHACIN]: the relative potency in the assay filed under Mus musculus worked out at 60; with Rattus norvegicus [2], 16; in the assay listed under Rattus norvegicus [6] it was 7; in the assay filed under Rattus norvegicus [7], 1.
On to `COCCc1cc2n(c1C(=O)c1ccc(Cl)cc1)CCC2C(=O)O` (stereo not given), for which the relative potency in the assay listed under Mus musculus worked out at 5. This molecule gave an ED30 in the assay on Rattus norvegicus [2] of less than 0.3 mg/kg.
